Structures are written as SMILES. About 1,000 (0.45%) of roughly 220,000 compounds were called active.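 Rule for the calls: active = plate z-score of nuclear minus cytoplasmic receptor signal below a set negative limit, without overly bright fluorescence or cell loss (cut at about -3.5 in these data, passing the limit was not always enough); inactive = the rest, inconclusive results apart.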 This excerpt belongs to a sample that is enriched for actives.

The record followed here is PubChem BioAssay AID1381 (University of Pittsburgh Molecular Library Screening Center, 2008).

The nature of the assay: inhibitors of GR-EGFP nuclear translocation, primary screen, dynein cargo transport inhibitor project, imaging, high-content, 3617.4 mouse cells (AID 1381). The note with it: stimulated with dexamethasone, 1 µM. In outline: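 medium = tetracycline-free induction medium containing charcoal-stripped FBS | probe or stimulus = dexamethasone, 1.0 µM final | timing = 48 h induction, then 1 h compound, then 30 min agonist, 37 °C | detection = automated 10x imaging of fixed Hoechst-stained cells | read-out basis = nuclear versus cytoplasmic GR-EGFP signal, averaged per well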

The mark [1] stands for this setting: measured here: cell count per field, at 20 µM.
[2] abbreviates: measured here: cytoplasmic GR-EGFP intensity, at 20 µM, stronger effect = higher value.
Where [3] appears, read: measured here: nuclear GR-EGFP intensity, at 20 µM, stronger effect = lower value.

In the case of `O=C1c2ccccc2C(=O)N1Cc1cc(-c2ccccc2Cl)no1`, the z-score is -0.0385 (inactive) (at 20 µM, stronger effect = lower value); -0.0908 under setting [1]; -0.215 under setting [2]; 0.196 under setting [3].
On the same counts, the results for `CCOc1ccc(Br)cc1S(=O)(=O)Nc1cccc(S(=O)(=O)N(CC)CC)c1` are -0.331 (inactive), 0.488, -0.167 and -0.464.
The corresponding values for `Cc1ccnc(N2CCN(C(=O)CSc3nc4ccccc4nc3N3CCCCC3)CC2)c1` are -1.05 (inactive), 0.232, -0.187 and -0.257.
On to `O=C1/C(=C\c2cccnc2)CN(Cc2ccccc2)C/C1=C\c1cccnc1`, for which the z-score runs as follows: (at 20 µM, stronger effect = lower value) -3.59 (active); under setting [1], -0.00204; under setting [2], 0.672; under setting [3], -2.16.
On the same counts, the results for `CC(C)(C)OC(=O)NCCCCCC(=O)N/N=C/c1coc2ccccc2c1=O` are -0.131 (inactive), -0.0505, -0.202 and -0.314.
On the same counts, the results for `COc1ccc(-c2csc(-c3cccs3)n2)cc1OC` are 0.847 (inactive), 0.288, -0.331 and 0.694.
As for `COc1ccc(-n2cnc3cc(C(=O)NC4CCCC4)ccc32)cc1`, the z-score (at 20 µM, stronger effect = lower value) was 0.728 (inactive); the z-score under setting [1] stood at -0.477; the z-score under setting [2] is -0.235; the z-score under setting [3] is 0.5.
In the case of `S=c1[nH]nc(-c2cccnc2)n1/N=C/C(Cl)=C\c1ccccc1`, the z-score was -0.315 (inactive) (at 20 µM, stronger effect = lower value); -1.55 under setting [1]; 0.22 under setting [2]; 0.116 under setting [3].
On the same counts, the results for `C/C(N)=C(/C#N)C(=O)COC(=O)c1cc(-c2cccc(Br)c2)nc2ccccc12` are 0.554 (inactive), -0.985, -0.242 and 0.468.
On the same counts, the results for `Nc1nnn(CC(=O)N/N=C/c2ccc(O)cc2)n1` are -0.272 (inactive), 0.973, -0.243 and 0.283.
The corresponding values for `COc1ccc(C(=O)NCC(=O)N/N=C/c2ccc([N+](=O)[O-])o2)cc1OC` are -4.33 (active), 0.928, 0.52 and -1.68.
Regarding `COc1ccc(NC(=S)Nc2ccccc2Cl)cn1`, the z-score is, setting by setting: (at 20 µM, stronger effect = lower value) 1.03 (inactive); under setting [1], -0.0291; under setting [2], -0.33; under setting [3], 0.285.
On the same counts, the results for `Cc1cccc(NC(=S)N2CCC(c3nc4ccccc4s3)CC2)c1` are -0.203 (inactive), 0.43, -0.197 and -0.339.
The corresponding values for `O=C(Nc1cccc([N+](=O)[O-])c1)Nc1ccc(Cl)cn1` are 0.686 (inactive), -0.334, -0.0491 and 0.778.
The corresponding values for `CCN(CC)Cc1csc2ccc(Br)cc12` are -0.627 (inactive), 1.15, -0.13 and 0.249.
With `CC1CCN(C(=O)c2ccc(S(=O)(=O)Cc3cc(F)ccc3F)c([N+](=O)[O-])c2)CC1`, the z-score (at 20 µM, stronger effect = lower value) was -3.71 (active); the z-score under setting [1] was -1.15; the z-score under setting [2] was 0.395; the z-score under setting [3] is -2.24.
`Nn1cnnc1N/N=C/c1cc([N+](=O)[O-])c(Cl)cc1Cl`: the z-score runs as follows: (at 20 µM, stronger effect = lower value) 0.859 (inactive); under setting [1], -0.348; under setting [2], 0.536; under setting [3], 0.371.
On the same counts, the results for `C/C(=N\NC(=O)c1nc(C)cc(C)n1)c1ccccc1` are 1.7 (inactive), -1.78, 0.199 and 1.06.
For `O=Cc1cn(Cc2ccccc2)nc1-c1cccnc1`, the z-score reads like this: (at 20 µM, stronger effect = lower value) -0.988 (inactive); under setting [1], 0.721; under setting [2], -0.215; under setting [3], -0.566.
The corresponding values for `COc1ccc(-c2csc3nc(-c4ccccc4F)oc(=O)c23)cc1OC` are -3.75 (active), -0.574, 0.603 and -1.45.
The corresponding values for `Cc1cc(-c2n[nH]c(=S)n2/N=C/c2ccco2)n[nH]1` are 0.146 (inactive), -0.499, -0.239 and -0.0329.
For the compound `O=C(Nc1ccc(Cl)cc1)c1ccsn1`, the z-score (at 20 µM, stronger effect = lower value) was 1.02 (inactive); the z-score under setting [1] was -1.19; the z-score under setting [2] was -0.158; the z-score under setting [3] was 1.14.
The corresponding values for `N#CC1=C(N)Oc2c(sc3ccccc23)C1c1ccco1` (stereo unspecified) are -0.943 (inactive), 0.511, 0.878 and 0.0658.
On the same counts, the results for `O=C(Nc1ccccc1Cl)/C(Cl)=C(\Cl)S(=O)c1ccccc1` (stereo unspecified) are -7.75 (active), 0.218, 2.93 and -2.78.
On the same counts, the results for `CSc1nc2c(c(=O)[nH]1)C(c1cccc(Cl)c1Cl)CC(=O)N2` (stereo unspecified) are -0.956 (inactive), 0.453, -0.232 and -0.546.
As for `Cc1ccc(OCC(=O)Nc2cccc3c2CCCC3)cc1C`, the z-score runs as follows: (at 20 µM, stronger effect = lower value) -0.29 (inactive); under setting [1], 0.502; under setting [2], -0.193; under setting [3], -0.445.
As for `COc1ccc(CCNC(=O)c2ccc(CS(=O)(=O)c3ccc(Br)cc3)o2)cc1OC`, the z-score runs as follows: (at 20 µM, stronger effect = lower value) 0.736 (inactive); under setting [1], 0.162; under setting [2], -0.215; under setting [3], 0.28.
On the same counts, the results for `Cc1ccc(Cl)cc1N1CCN(C(=O)c2cccc3c(=O)c(C)c(-c4ccccc4)oc23)CC1` are -0.56 (inactive), 0.953, -0.179 and -0.287.
On the same counts, the results for `Cc1[nH]c2ccccc2c1C(=O)COC(=O)c1c(-c2ccccc2)noc1C` are -0.58 (inactive), 0.403, -0.281 and -0.747.
The corresponding values for `COc1ccc(-c2noc(-c3cccc(OC)c3OC)n2)cc1OC` are 1.03 (inactive), -0.605, -0.0658 and 0.927.
As to `CCOc1cc(N2CCOCC2)c(OCC)cc1NC(=O)C1=NN(c2cccc(C)c2)C(=O)CC1`, the z-score (at 20 µM, stronger effect = lower value) is 0.424 (inactive); the z-score under setting [1] was 0.873; the z-score under setting [2] is -0.249; the z-score under setting [3] was -0.0907.
In the case of `CC(=O)Nc1ccccc1OC(=O)N1CCOCC1`, the z-score by setting is: (at 50 µM, stronger effect = lower value) -0.424 (inactive); (measured here: cell count per field, at 50 µM) 0.445; (measured here: cytoplasmic GR-EGFP intensity, at 50 µM, stronger effect = higher value) -0.192; (measured here: nuclear GR-EGFP intensity, at 50 µM, stronger effect = lower value) -0.0276.
Consider `COc1ccc(NC(=O)CN(Cc2ccccc2)S(C)(=O)=O)cc1OC`, for which the z-score is, setting by setting: (at 20 µM, stronger effect = lower value) 0.347 (inactive); under setting [1], -0.496; under setting [2], 0.00823; under setting [3], 0.254.
On the same counts, the results for `C=CS(=O)c1sc(Cl)c(N2CCOCC2)c1[N+](=O)[O-]` (stereo unspecified) are -5.81 (active), -1.51, 2.63 and -2.55.
